Assay results: ChEMBL document CHEMBL6074625, “Thiazolidine-2,4-dione hybrids as dual alpha-amylase and alpha-glucosidase inhibitors: design, synthesis, in vitro and in vivo anti-diabetic evaluation” (RSC Med Chem, 2024)
pIC50: −log10 of the molar value. Active and inactive are the calls of the source. No cut-off for these calls is given here.

Key:
INS1 = experiment: Cytotoxicity against rat INS1 cells assessed as inhibition of cell viability at upto 100 uM incubated for 24 hrs by MTT assay; format: toxicity, cell-based; conditions: ins1, 24 h
Outline: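 INS-1 MTT run as for PANC-1: 20 × 10³ cells per well in triplicate, 24 h at 37 °C/5% CO₂, then 5–100 μM (7 levels) for another day. MTT (5 mg mL⁻¹ stock) 3 h, centrifugation, DMSO solubilisation 30 min in dark, absorbance at 570 nm.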

Rattus norvegicus [1] = species on record: Rattus norvegicus; experiment: (§1) Anti-diabetic activity in high glucose induced alpha-amylase expression in fasted STZ-induced diabetic Wistar rat model assessed as alpha-amylase level in pancreas by measuring minimum fractional index incubated for 23 hrs and measured after 24 hrs by flow cytometric analysis (reference value: 2590 + 199.74); format: functional
Rattus norvegicus [2] = experiment: Anti-diabetic activity against in streptozotocin-induced diabetic Wistar rat model assessed as reduction in blood glucose level at 10 mg/kg, po administered for 21 days measured on day 35 by tail puncture method; format: functional, organism-based; conditions: time 35.0 day
Outline: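 STZ given on day 1; oral treatment started day 14, with vehicle 0.5% CMC in controls. Six groups: normal, vehicle, STZ, STZ + two test compounds, STZ + pioglitazone. Blood glucose (tail puncture, glucometer) and body weight recorded on days 1, 4, 14 and 35. One-way ANOVA.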

Rattus norvegicus [3] = species on record: Rattus norvegicus; experiment: Anti-inflammatory activity in STZ-induced diabetic Wistar rat model assessed as […] level in serum by ELISA method; format: functional, organism-based
Outline: (§2)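 STZ-diabetic Wistar rats in six groups (normal, vehicle 0.5% CMC oral, STZ, STZ + test compounds, STZ + pioglitazone); oral treatment started day 14 after STZ on day 1. Markers measured in serum, pancreatic homogenate or whole blood, as named in each line. Groups compared by one-way ANOVA.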

Rattus norvegicus [4] = species on record: Rattus norvegicus; experiment: Anti-diabetic activity against STZ-induced diabetic Wistar rat model assessed as increase increase in number of lymphocytes level; format: functional, organism-based; outline: as §2
Rattus norvegicus [5] = experiment: Antidiabetic activity against streptozotocin-induced Wistar rat assessed as decrease in total cholesterol at 10 mg/kg, po administered for 21 days measured on day 35; format: functional, organism-based; conditions: time 35.0 day; outline: as §2
Rattus norvegicus [6] = species on record: Rattus norvegicus; experiment: Anti-inflammatory activity in STZ-induced diabetic Wistar rat model assessed as decrease in IL-1beta level in blood by ELISA method
Rattus norvegicus [7] = experiment: Antidiabetic activity against streptozotocin-induced Wistar rat assessed as increase in PPAR-gamma level at 10 mg/kg, po administered for 21 days measured on day 35 by ELISA analysis; format: functional, organism-based; conditions: time 35.0 day; outline: as §2
Rattus norvegicus [8] = experiment: Antidiabetic activity against streptozotocin-induced Wistar rat assessed as increase creatinine level in serum at 10 mg/kg, po administered for 21 days measured on day 35; format: functional, organism-based; conditions: time 35.0 day; outline: as §2
Rattus norvegicus [9] = experiment: Antidiabetic activity against streptozotocin-induced Wistar rat assessed as increase in serum SGPT level at 10 mg/kg, po administered for 21 days measured on day 35; format: functional, organism-based; conditions: time 35.0 day; outline: as §2
Rattus norvegicus [10] = species on record: Rattus norvegicus; experiment: Anti-diabetic activity against STZ-induced diabetic Wistar rat model assessed as increase increase in number of total red blood cell count level; format: functional, organism-based; outline: as §2
PANC-1 [11] = experiment: Anti-diabetic activity against high glucose induced human PANC-1 cells assessed as decrease in glucose induced alpha-glucosidase expression by measuring by measuring minimum fractional index at 5 uM incubated for 23 hrs and measured after 24 hrs by flow cytometric analysis (reference value: 4361 +/- 257.83); format: functional
Rattus norvegicus [12] = species on record: Rattus norvegicus; experiment: Anti-diabetic activity against STZ-induced diabetic Wistar rat model assessed as increase increase in number of white blood cell count level; format: functional, organism-based; outline: as §2
Rattus norvegicus [13] = species on record: Rattus norvegicus; experiment: as §1, with “as alpha-glucosidase” for “as alpha-amylase”, “value: 3063” for “value: 2590”, “+ 149.2)” for “+ 199.74)”; format: functional
Rattus norvegicus [14] = experiment: Antidiabetic activity against streptozotocin-induced Wistar rat assessed as increase BUN level in serum at 10 mg/kg, po administered for 21 days measured on day 35; format: functional, organism-based; conditions: time 35.0 day; outline: as §2
PANC-1 [15] = experiment: Antioxidant activity in human PANC-1 cells assessed as decrease in high glucose induced ROS production by measuring minimum fractional index at 5 uM incubated for 24 hrs by DCFDA-staining based flow cytometry analysis; format: functional
Outline: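 PANC-1 cells (1 × 10⁵/well) grown 24 h at 37 °C, 5% CO₂, then pre-treated 1 h with 5 μM compound. Exposed to glucose (stated 10 μM) for 23 h. Stained with 10 μM DCFH-DA for 30 min at 37 °C, rinsed, and ROS read by flow cytometry as DCFDA/FITC mean fluorescence intensity.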

Rattus norvegicus [16] = experiment: Anti-diabetic activity against in streptozotocin-induced diabetic Wistar rat model assessed as reduction in blood glucose level at 10 mg/kg, po administered as single dose and measured upto 120 min by oral glucose tolerance test; format: functional, organism-based
Outline: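 Wistar rats fasted 16 h, given a single oral 10 mg kg⁻¹ dose, then oral glucose 2 g kg⁻¹ immediately. Blood glucose taken by tail puncture with a glucometer at 0, 15, 30, 60, 90 and 120 min. Groups compared by ANOVA.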

Rattus norvegicus [17] = experiment: Antidiabetic activity against STZ-induced oxidative stress in Wistar rats model assessed as increase GSH serum level at 10 mg/kg, po administered for 21 days measured on day 35 by absorbance based UV-spectroscopic analysis; format: functional, organism-based; conditions: time 35.0 day; outline: as §2
PANC-1 [18] = experiment: Inhibition of high glucose induced alpha-amylase expressed in human PANC-1 cells assessed as decrease alpha-glucosidase level by measuring minimum fractional index incubated for 23 hrs and measured after 24 hrs by flow cytometric analysis; format: functional, cell-based
Rattus norvegicus [19] = experiment: Antidiabetic activity against streptozotocin-induced Wistar rat assessed as increase in serum SGOT level at 10 mg/kg, po administered for 21 days measured on day 35; format: functional, organism-based; conditions: time 35.0 day; outline: as §2
Rattus norvegicus [20] = species on record: Rattus norvegicus; experiment: Anti-diabetic activity against STZ-induced diabetic Wistar rat model assessed as increase increase in number of haemoglobin level; format: functional, organism-based; outline: as §2
Rattus norvegicus [21] = experiment: Antidiabetic activity against streptozotocin-induced Wistar rat assessed as reduction in serum ALP level at 10 mg/kg, po administered for 21 days measured on day 35; conditions: time 35.0 day
Rattus norvegicus [22] = experiment: Antidiabetic activity against streptozotocin-induced Wistar rat assessed as increase in serum amylase level at 10 mg/kg, po administered for 21 days measured on day 35 by ELISA analysis; format: functional, organism-based; conditions: time 35.0 day; outline: as §2
Rattus norvegicus [23] = species on record: Rattus norvegicus; experiment: Anti-diabetic activity against STZ-induced diabetic Wistar rat model assessed as increase increase in number of basophils level; format: functional, organism-based; outline: as §2
[24] = Inhibition of porcine pancreatic alpha-amylase using starch as substrate preincubated for 10 min followed by substrate addition and measured after 20 min by absorbance based analysis; design: species or system Sus scrofa
Outline: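 Porcine α-amylase (1 U mL⁻¹) pre-incubated with compound 10 min at 25 °C in phosphate buffer pH 6.8. 1% starch added, then 15 min at 37.5 ± 2 °C. Quenched with DNS reagent, heated 70 °C 20 min, diluted with buffer, A540 read, in triplicate. Final concentrations 100–1 μM from DMSO dilutions; IC50 from a linear fit of % inhibition at y = 50.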

Rattus norvegicus [25] = species on record: Rattus norvegicus; experiment: Anti-diabetic activity against STZ-induced diabetic Wistar rat model assessed as increase increase in number of neutrophils level; format: functional, organism-based; outline: as §2
Rattus norvegicus [26] = species on record: Rattus norvegicus; experiment: Anti-diabetic activity against STZ-induced diabetic Wistar rat model assessed as increase increase in number of eosinophils level; format: functional, organism-based; outline: as §2

Compound	Activity (INS1)	Activity index (Rattus norvegicus [1])	Activity (Rattus norvegicus [2])	Activity (Rattus norvegicus [3])	Activity (Rattus norvegicus [4])	Activity (Rattus norvegicus [5])	Activity (Rattus norvegicus [6])	Activity (Rattus norvegicus [7])	Activity (Rattus norvegicus [8])	Activity (Rattus norvegicus [9])	Activity (Rattus norvegicus [10])	Activity_index (PANC-1 [11])	Activity (Rattus norvegicus [12])	Activity index (Rattus norvegicus [13])	Activity (Rattus norvegicus [14])	Activity_index (PANC-1 [15])	Activity (Rattus norvegicus [16])	Activity (Rattus norvegicus [17])	Activity (PANC-1 [18])	Activity (Rattus norvegicus [19])	further results
C=CCOc1ccc(/C=C2\SC(=O)N(Cc3cccc([N+](=O)[O-])c3)C2=O)cc1OCC	Non-toxic	676	Active	Active	Active	Active	Active	Active	Active	Active	Active	2242	Active	132	Active	97.6	Active	Active	Dose-dependent-effect	Active	Activity (Rattus norvegicus [20]): Active; Activity (Rattus norvegicus [21]): Active; Activity (Rattus norvegicus [22]): inactive; Activity (Rattus norvegicus [23]): Active; pIC50 [24]: 4.77; Activity (Rattus norvegicus [25]): Active; Activity (Rattus norvegicus [26]): Active
C#CCOc1ccc(/C=C2\SC(=O)N(Cc3cccc([N+](=O)[O-])c3)C2=O)cc1OCC	Non-toxic	2250	Active	Active	Active	Active	Active	Active	Active	Active	Active	752	Active	2540	Active	85.2	Active	Active	Dose-dependent-effect	Active	Activity (Rattus norvegicus [20]): Active; Activity (Rattus norvegicus [21]): Active; Activity (Rattus norvegicus [22]): inactive; Activity (Rattus norvegicus [23]): Active; pIC50 [24]: 5.04; Activity (Rattus norvegicus [25]): Active; Activity (Rattus norvegicus [26]): Active
